According to ChEMBL document CHEMBL1132347, “Cytotoxicity of 2,2':6',2' '-terpyridineplatinum(II) complexes against human ovarian carcinoma” (J Med Chem, 1999):
Values joined by “and” are separate entries in the source; they are usually repeats but may differ in a detail not shown here. Identical values can stand only once.

Assays:
Assay type in all cases: functional, cell-based
[1] = system: A2780; assay: In vitro inhibition of human ovarian cell line, resistant to cisplatin (A2780cisR).
How it was run: (§1)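 Single viable cells seeded at 4000-5000/well in DMEM with 10% fetal calf serum and left to attach overnight. Compounds dissolved in water and added at once, 10 concentrations per drug, 4 wells per concentration, 96 h exposure. Cell number in treated versus control wells read by sulforhodamine B staining; IC50 is the concentration cutting absorbance by 50% relative to controls.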

[2] = system: CH1; assay: In vitro inhibition of human ovarian cell line, resistant to doxorubicin (CH1doxR).; how it was run: as §1
[3] = system: CH1; assay: In vitro inhibition of human ovarian cell line (CH1); how it was run: as §1
[4] = system: A2780; assay: In vitro inhibition of human ovarian cell line A2780; how it was run: as §1
[5] = system: SK-OV-3; assay: In vitro inhibition of human ovarian cell line SKOV-3.; how it was run: as §1
[6] = system: CH1; assay: In vitro inhibition of human ovarian cell line, resistant to cisplatin (CH1cisR).; how it was run: as §1
[7] = system: CH1; assay: Resistance factor, (IC50 of CH1 doxR / IC50 of CH1); conditions: Homo sapiens
[8] = system: CH1; assay: Resistance factor, (IC50 of CH1 cisR / IC50 of CH1); conditions: Homo sapiens; CH1cisR
[9] = system: A2780; assay: Resistance factor, (IC50 of A2780 cisR cisR / IC50 of A2780); conditions: Homo sapiens

| Substance | IC50 [1] | IC50 [2] | IC50 [3] | IC50 [4] | IC50 [5] | IC50 [6] | Resistance factor [7] | Resistance factor [8] | Resistance factor [9] |
| --- | --- | --- | --- | --- | --- | --- | --- | --- | --- |
| 4'-chloro-2,2':6,2''-Terpyridineplatinum (II) complex [listing 1 of 4 here] | 1.4 µM | 0.46 µM | 1.4 µM | 2.4 µM | 5.1 µM | 1.8 µM |  |  |  |
| CISPLATIN [listing 1 of 2 here] | 8.8 µM | 0.5 µM | 0.4 µM | 0.53 µM | 2.25 µM | 1.2 µM |  |  |  |
| CISPLATIN [listing 2 of 2 here] |  |  |  |  |  |  | 1.2 | 3 | 16.6 |
| (2,2':6',2''-terpyridine)platinum (II) complex [listing 1 of 10 here] | 29.5 µM | 1.05 µM | 5 µM | 39 µM |  | 5.8 µM |  |  |  |
| 4'-chloro-2,2':6,2''-Terpyridineplatinum (II) complex [listing 2 of 4 here] | 6.6 µM |  | 2.15 µM | 4.75 µM | 1.8 µM |  |  |  |  |
| (2,2':6',2''-terpyridine)platinum (II) complex [listing 2 of 10 here] |  | 5.4 µM | 15.5 µM | 21.5 µM | > 100 µM | 14 µM |  |  |  |
| (2,2':6',2''-terpyridine)platinum (II) complex [listing 3 of 10 here] | 23.5 µM | 3.75 µM | 5.2 µM | 11.5 µM | 15 µM | 4.5 µM |  |  |  |
| (2,2':6',2''-terpyridine)platinum (II) complex [listing 4 of 10 here] |  | 17.5 µM | > 100 µM |  |  | > 100 µM |  |  |  |
| CARBOPLATIN [listing 1 of 2 here] | > 100 µM | 6 µM | 6.2 µM | 35 µM | > 100 µM | 14 µM |  |  |  |
| (2,2':6',2''-terpyridine)platinum (II) complex [listing 5 of 10 here] | > 100 µM | 5.7 µM | 17.5 µM |  | 24 µM | 18 µM |  |  |  |
| 4'-chloro-2,2':6,2''-Terpyridineplatinum (II) complex [listing 3 of 4 here] | 11 µM | 0.71 µM | 2.05 µM | > 25 µM | 3.5 µM | 2.15 µM |  |  |  |
| (2,2':6',2''-terpyridine)platinum (II) complex [listing 6 of 10 here] | 6.7 µM | 0.85 µM | 2.1 µM | 5.8 µM | 9.2 µM | 2.1 µM |  |  |  |
| (2,2':6',2''-terpyridine)platinum (II) complex [listing 7 of 10 here] |  |  |  |  |  |  |  | 0.9 (3×) and 1 (2×) and 1.2 (3×) | 1.3 [middle of 6 runs] |
| (2,2':6',2''-terpyridine)platinum (II) complex [listing 8 of 10 here] | 92 µM | 5 µM | 14 µM | 40 µM | 17 µM | 12.5 µM |  |  |  |
| 4'-chloro-2,2':6,2''-Terpyridineplatinum (II) complex [listing 4 of 4 here] |  |  |  |  |  |  | 0.3 | 1 (2×) and 1.3 | 1.4 and 0.6 |
| CARBOPLATIN [listing 2 of 2 here] |  |  |  |  |  |  | 1 | 2.3 |  |
| (2,2':6',2''-terpyridine)platinum (II) complex [listing 9 of 10 here] | 21.5 µM | 3.95 µM | 6.1 µM | 16 µM | 13 µM | 7.5 µM |  |  |  |
| (2,2':6',2''-terpyridine)platinum (II) complex [listing 10 of 10 here] | 25 µM | 1.5 µM | 7.2 µM | 27 µM | 13.5 µM | 8.9 µM |  |  |  |
